# Test results from ChEMBL document CHEMBL1130007, “Carbocyclic oxetanocins lacking the C-3' methylene” (1997).
# Assays:
# Assay type in all cases: functional
# Vero [1] = test: Minimum inhibitory conc. for 50% inhibition of Sindbis virus induced cytopathicity in Vero cells; conditions: Chlorocebus sabaeus
# Outline: (§1)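 Confluent E6SM or Vero monolayers were infected with 100 CCID50 of virus and allowed 1 h of adsorption. Residual virus was then removed. Cultures were incubated with compound in serial dilutions (400, 200, 100, ... µg/mL). Cytopathicity was scored when it was complete in the untreated infected controls.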
# HeLa [2] = test: Minimum inhibitory conc. for 50% inhibition of vesicular stomatitis virus induced cytopathicity in HeLa cells; conditions: Homo sapiens
# Vero [3] = test: Minimum inhibitory conc. for 50% inhibition of alteration of morphology in Vero cells; conditions: Chlorocebus sabaeus
# HeLa [4] = test: Minimum inhibitory conc. for 50% inhibition of morphology […] in HeLa cells; conditions: Homo sapiens
# HeLa [5] = test: Minimum inhibitory conc. for 50% inhibition of Polio-1 virus induced cytopathicity in HeLa cells; conditions: Homo sapiens
# Vero [6] = test: Minimum inhibitory conc. for 50% inhibition of Parainfluenza-3 virus induced cytopathicity in Vero cells; conditions: Chlorocebus sabaeus; outline: as §1
# Vero [7] = test: Minimum inhibitory conc. for 50% inhibition of forest virus induced cytopathicity in Vero cells; conditions: Chlorocebus sabaeus; outline: as §1
# Vero [8] = test: Minimum inhibitory conc. for 50% inhibition of Reo-1 virus induced cytopathicity in Vero cells; conditions: Chlorocebus sabaeus; outline: as §1
# HeLa [9] = test: Minimum inhibitory conc. for 50% inhibition of coxsackie B4 virus induced cytopathicity in HeLa cells; conditions: Homo sapiens
# E6SM [10] = test: Minimum inhibitory conc. for 50% inhibition of HSV-1 (McIntyre) virus induced cytopathicity in E6SM cells; conditions: Homo sapiens
# E6SM [11] = test: Minimum inhibitory conc. for 50% inhibition of HSV-1 (KOS) virus induced cytopathicity in E6SM cells; conditions: Homo sapiens
# E6SM [12] = test: Minimum inhibitory conc. for 50% inhibition of vesicular stomatitis virus induced cytopathicity in E6SM cells; conditions: Homo sapiens
# E6SM [13] = test: Minimum inhibitory conc. for 50% inhibition of vaccinia virus induced cytopathicity in E6SM cells; conditions: Homo sapiens
# HEL [14] = test: Minimum inhibitory conc. for 50% inhibition of growth in HEL cells; conditions: Homo sapiens
# Outline: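 HEL cell cytotoxicity was measured as inhibition of normal cell growth. The value is the concentration inhibiting growth by 50%.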
# HEL [15] = test: Minimum inhibitory conc. for 50% inhibition of TK VZV (07/1) virus plaque formation in HEL cells; conditions: Homo sapiens
# E6SM [16] = test: Minimum inhibitory conc. for 50% inhibition of HSV-2 (G) virus induced cytopathicity in E6SM cells; conditions: Homo sapiens; outline: as §1
# HEL [17] = test: Minimum inhibitory conc. for 50% inhibition of VZV (OKA) virus plaque formation in HEL cells; conditions: Homo sapiens
# E6SM [18] = test: Minimum inhibitory conc. for 50% inhibition of TK HSV-1 (B2006) virus induced cytopathicity in E6SM cells; conditions: Homo sapiens; outline: as §1
# E6SM [19] = test: Minimum inhibitory conc. for 50% inhibition of HSV-1 (F) virus induced cytopathicity in E6SM cells; conditions: Homo sapiens; outline: as §1
# E6SM [20] = test: Minimum inhibitory conc. for 50% inhibition of HSV-2 (Lyons) virus induced cytopathicity in E6SM cells; conditions: Homo sapiens; outline: as §1
# HEL [21] = test: Minimum inhibitory conc. for 50% inhibition of TK-VZV (YS/R) virus plaque formation in HEL cells; conditions: Homo sapiens
# HEL [22] = test: Minimum inhibitory conc. for 50% inhibition of VZV (YS) virus plaque formation in HEL cells; conditions: Homo sapiens
# E6SM [23] = test: Minimum inhibitory conc. for 50% inhibition of HSV-2 (196) virus induced cytopathicity in E6SM cells; conditions: Homo sapiens; outline: as §1
# E6SM [24] = test: Minimum inhibitory conc. for 50% inhibition of alteration of morphology in E6SM cells; conditions: Homo sapiens
# Outline: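 Toxicity in E6SM, HeLa or Vero cultures was judged by microscopically visible alteration of normal cell morphology. The value is the concentration producing this alteration (50%).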
# HEL [25] = test: Minimum inhibitory conc. for 50% inhibition of CMV (AD-169) virus plaque formation in HEL cells; conditions: Homo sapiens
# Outline: (§2)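 HEL cell cultures were inoculated with 100 CCID50 of virus and allowed 1 h of adsorption. Residual virus was then removed. Cultures were incubated with compound at graded concentrations (400, 200, 100, ... µg/mL). Read-out was virus plaque formation, scored when the infected controls were fully affected. The value is the concentration reducing plaque formation by 50%.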
# HEL [26] = test: Minimum inhibitory conc. for 50% inhibition of CMV (Davis) virus plaque formation in HEL cells; conditions: Homo sapiens; outline: as §2
Structure (SMILES),MIC (E6SM [11]) [µg/mL],MIC (E6SM [12]) [µg/mL],MIC (E6SM [13]) [µg/mL],MIC (HEL [14]) [µg/mL],MIC (E6SM [16]) [µg/mL],MIC (E6SM [18]) [µg/mL],MIC (E6SM [24]) [µg/mL],MIC (HEL [25]) [µg/mL],MIC (HEL [26]) [µg/mL],other results
NC(=O)c1ncn([C@@H]2O[C@H](CO)[C@@H](O)[C@H]2O)n1 [RIBAVIRIN],,,,,,,,,,MIC (Vero [1]): 150 µg/mL; MIC (HeLa [2]): 4 µg/mL; MIC (Vero [3]): > 400 µg/mL; MIC (HeLa [4]): > 200 µg/mL; MIC (HeLa [5]): 70 µg/mL; MIC (Vero [6]): 70 µg/mL; MIC (Vero [7]): 300 µg/mL; MIC (Vero [8]): 70 µg/mL; MIC (HeLa [9]): 70 µg/mL
O=c1[nH]c(=O)n([C@H]2C[C@H](O)[C@@H](CO)O2)cc1/C=C/Br [BRIVUDINE],0.004,> 200,0.07,150,> 200,7,> 400,,,MIC (E6SM [10]): 0.007 µg/mL; MIC (HEL [15]): 5 µg/mL; MIC (HEL [17]): 0.0008 µg/mL; MIC (E6SM [19]): 0.01 µg/mL; MIC (E6SM [20]): 100 µg/mL; MIC (HEL [21]): > 50 µg/mL; MIC (HEL [22]): 0.002 µg/mL; MIC (E6SM [23]): > 200 µg/mL
Nc1nc2c(ncn2COCCO)c(=O)[nH]1 [ACYCLOVIR],0.04,> 200,> 200,> 200,0.07,70,400,,,
Nc1nc2c(ncn2COC(CO)CO)c(=O)[nH]1 [GANCICLOVIR],,,,,,,,1.5,0.13,
Nc1ccn(C[C@@H](CO)OCP(=O)(O)O)c(=O)n1.O.O [CIDOFOVIR],,,,,,,,0.06,0.07,
